Compound activity as filed in PubChem.
Rows were chosen to be rich in hits. Some 2.2% of all compounds tested hit in one or more screens of this group.
GSTO1 counter: blocks human GSTO1 in RBBP9 counter-screen; P78417; recombinant GSTO1, activity-based probe fluorescence polarization; 300,000 compounds, 1.1% hits; inhibition, % at 5.96 µM; AID 1974;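 active = inhibition above the campaign mean inhibition plus 3 SD, cut at about 35% in these data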;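 note: 0% = GSTO1-1 with DMSO and 100% = wells lacking GSTO1-1 enzyme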
Apaf1 inhib: blocks human Apaf-1 apoptosome activity; AID 489030; O14727; reconstituted apoptosome caspase-3 activity, DEVD-Rh110 fluorescence; inhibition, % at 20 µM; 330,000 compounds, 0.71% hits; active = inhibition of at least 40% at 20 µM;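 note: plate controls were DMSO wells for no effect and DEVD-CHO caspase inhibitor wells for full effect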
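detection = Rh110 fluorescence intensity | test system = biochemical Apaf-1 apoptosome reconstitution | also added = cytochrome c and DEVD-Rh110 substrate | schedule = 30 min plus 50 min, RT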
UBC13 polyUb: human UBC13 polyubiquitination inhibition | UBC13 polyubiquitin chain formation, TR-FRET | P61088 | 330,000 compounds, 0.47% hits | inhibition, % at 20 µM | AID 485273; in the data active = inhibition above about 45%, passing the limit was not always enough
Rin1-Abl PPI inh: inhibitors of human Rin1-Abl protein interaction. P00519+Q13671. TR-FRET Rin1/Abl binding, biochemical. inhibition, % at 7.35 µM. 360,000 compounds, 0.4% hits. AID 588664; in the data active = inhibition above about 5%, passing the limit was not always enough
PAD4 inh: PAD4 (human) enzyme inhibition; Q9UM07; recombinant PAD4, RCA probe fluorescence polarization; inhibition, % at 6.36 µM; 330,000 compounds, 0.41% hits; AID 485272;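 active = percent inhibition above a cutoff equal to the mean of all tested compounds plus 3 SD, cut at about 15% in these data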;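 note: 0% = PAD4 with RCA probe and DMSO and 100% = probe without PAD4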
UBC9 SUMO inh: inhibitors of human SUMOylation (UBC9) | inhibition, % at 35 µM | HTRF SUMOylation assay, SAE1/SAE2 + UBC9, in vitro | 290,000 compounds, 0.36% hits | AID 2006; in the data active = inhibition above about 50%, passing the limit was not always enough
PAD4 FP conf: confirmation of human PAD4 inhibitors | AID 488796 | inhibition, % at 6.36 µM | recombinant PAD4, RCA probe fluorescence polarization | shares compounds with PAD4 inh | 1,200 compounds, 28% hits;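 active = mean inhibition across replicates above the hit cutoff set by the earlier primary screen, cut at about 15% in these data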;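 note: inhibitors block active-site labeling by the probe so polarization falls; 0% = PAD4 with probe and DMSO and 100% = probe without PAD4 enzyme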
Active calls of the source: *.

How did O=C(CNC(=O)c1ccccc1F)NCCc1ccccc1F do in these assays?
Apaf1 inhib: 1; UBC13 polyUb: 0; Rin1-Abl PPI inh: 1; PAD4 inh: 1

Results for CCCNC(=O)C1(C)CCCN(Cc2cccc3ccccc23)C1 (configuration not stated) ?
Rin1-Abl PPI inh: -1

What do the screens show for `Cc1nc(SCC(=O)c2ccccc2)[nH]c(=O)c1Oc1ccc(Cl)cc1`?
GSTO1 counter: -2; Apaf1 inhib: 2; UBC13 polyUb: -11; Rin1-Abl PPI inh: 1; PAD4 inh: 21*; UBC9 SUMO inh: -11; PAD4 FP conf: 3

What do the screens show for `Cc1oc2c(C)c(O)ccc2c(=O)c1-c1ccc2ccccc2n1`?
GSTO1 counter: 1; Apaf1 inhib: -19; UBC13 polyUb: 12; Rin1-Abl PPI inh: -4; PAD4 inh: 84*; UBC9 SUMO inh: 14; PAD4 FP conf: -6

What do the screens show for `CCC(=O)Oc1ccc(C(=O)Nc2cccc(C(=O)NC(C)(C)C)c2)cc1`?
GSTO1 counter: -4; Apaf1 inhib: -3; UBC13 polyUb: 3; Rin1-Abl PPI inh: 0; PAD4 inh: 115*; UBC9 SUMO inh: -4; PAD4 FP conf: -3

Results for Cc1ccccc1C(=O)NC(=S)NCc1ccccc1 ?
GSTO1 counter: 7; Apaf1 inhib: 9; UBC13 polyUb: 7; Rin1-Abl PPI inh: 1; PAD4 inh: -1; UBC9 SUMO inh: 7

Results for Cc1ccc(C(NC(=O)Nc2ccccn2)C(Cl)(Cl)Cl)cc1F (configuration not stated) ?
GSTO1 counter: 0; Apaf1 inhib: 36; UBC13 polyUb: -2; Rin1-Abl PPI inh: 2; PAD4 inh: 26*; UBC9 SUMO inh: -5; PAD4 FP conf: 2

How did O=C(O)CSc1cc(NS(=O)(=O)c2ccc(Cl)cc2)c2ccccc2c1O do in these assays?
GSTO1 counter: 88*; Rin1-Abl PPI inh: 6; PAD4 inh: 31*; UBC9 SUMO inh: 77*; PAD4 FP conf: -6

How did CCc1ccc(OCC(=O)Nc2ccncc2)c(Br)c1 do in these assays?
GSTO1 counter: 2; Apaf1 inhib: 5; UBC13 polyUb: -6; Rin1-Abl PPI inh: 1; PAD4 inh: 0; UBC9 SUMO inh: 4

What do the screens show for `COc1ccc(C(=O)Nc2ccccc2C(=O)Nc2ccc(C(=O)O)cc2)cc1`?
GSTO1 counter: -2; Apaf1 inhib: 3; UBC13 polyUb: 1; Rin1-Abl PPI inh: -2; PAD4 inh: -1; UBC9 SUMO inh: -6

Results for O=C(NCCN1CCOCC1)c1ccncc1 ?
GSTO1 counter: -2; Apaf1 inhib: 1; UBC13 polyUb: -1; Rin1-Abl PPI inh: 6; PAD4 inh: -3; UBC9 SUMO inh: 1

Results for Cc1ccc(-c2csc3ncn(CC(=O)O)c(=O)c23)cc1C ?
GSTO1 counter: -6; Apaf1 inhib: -2; UBC13 polyUb: 0; Rin1-Abl PPI inh: -1; PAD4 inh: -2; UBC9 SUMO inh: 3

What do the screens show for `O=C1CC(Sc2cccs2)C(=O)N1c1ccccc1` (configuration not stated)?
GSTO1 counter: -11; Apaf1 inhib: -12; UBC13 polyUb: 2; Rin1-Abl PPI inh: -2; PAD4 inh: 24*; UBC9 SUMO inh: 6; PAD4 FP conf: 6

Results for N#CC12COC3(CCCCC3C1(C#N)C#N)OC2=N (configuration not stated) ?
GSTO1 counter: 7; Apaf1 inhib: 3; UBC13 polyUb: 3; Rin1-Abl PPI inh: -2; PAD4 inh: 22*; UBC9 SUMO inh: 13; PAD4 FP conf: 4

What do the screens show for `Cc1ccc(O)c(Sc2cc(C)ccc2O)c1`?
GSTO1 counter: 15; Apaf1 inhib: 10; UBC13 polyUb: 3; Rin1-Abl PPI inh: 1; PAD4 inh: -6; UBC9 SUMO inh: -9

What do the screens show for `COc1cccc2cc(C(=O)NC3CC(C)(C)NC(C)(C)C3)c(=O)oc12`?
GSTO1 counter: 4; Apaf1 inhib: 12; UBC13 polyUb: 0; PAD4 inh: 79*; PAD4 FP conf: -1

How did O=C(COc1ccc(Cl)cc1)Nc1ccc(NC(=O)c2ccco2)cc1 do in these assays?
GSTO1 counter: 3; Apaf1 inhib: -4; UBC13 polyUb: 0; Rin1-Abl PPI inh: -1; PAD4 inh: 27*; UBC9 SUMO inh: 20; PAD4 FP conf: -2

What do the screens show for `Cc1ccc(CCNC(=O)CC(C)CC2=NS(=O)(=O)c3ccccc3N2)cc1` (configuration not stated)?
GSTO1 counter: 18; Apaf1 inhib: 2; UBC13 polyUb: 2; Rin1-Abl PPI inh: 0; PAD4 inh: 4

How did CC(Oc1ccc(F)cc1F)C(=O)NNC(=S)NCC1CCCO1 (configuration not stated) do in these assays?
GSTO1 counter: -1; Apaf1 inhib: 2; UBC13 polyUb: -3; Rin1-Abl PPI inh: 0; PAD4 inh: 1; UBC9 SUMO inh: -6

How did Cc1cc2cc(CNC(=O)C(C)Oc3ccccc3)ccc2n1C (configuration not stated) do in these assays?
GSTO1 counter: 11; Apaf1 inhib: 4; UBC13 polyUb: 18; Rin1-Abl PPI inh: -4; PAD4 inh: 29*; UBC9 SUMO inh: -9; PAD4 FP conf: 4

What do the screens show for `O=C1CC(Nc2ccc(N3CCOCC3)cc2)C(=O)N1Cc1ccccc1` (configuration not stated)?
GSTO1 counter: 32; Apaf1 inhib: 16; UBC13 polyUb: -21; Rin1-Abl PPI inh: -3; PAD4 inh: 35*; UBC9 SUMO inh: -14; PAD4 FP conf: -1

How did COc1ccc(OC)c2[nH]c(=O)c(CCNC(=O)CC(C)C)cc12 do in these assays?
GSTO1 counter: 2; Apaf1 inhib: 7; UBC13 polyUb: 0; Rin1-Abl PPI inh: 0; PAD4 inh: 50*; UBC9 SUMO inh: 13; PAD4 FP conf: 7

Results for COc1ccc2cc3c(N)c(C(=O)NCc4ccco4)sc3nc2c1 ?
GSTO1 counter: 0; Apaf1 inhib: 2; UBC13 polyUb: -2; Rin1-Abl PPI inh: -10; PAD4 inh: -2; UBC9 SUMO inh: 11

How did CCN(CC)c1ccc(C(=O)c2ccccc2C(=O)O)c(O)c1 do in these assays?
GSTO1 counter: 10; Apaf1 inhib: -2; UBC13 polyUb: -17; Rin1-Abl PPI inh: -3; PAD4 inh: 21*; UBC9 SUMO inh: 7; PAD4 FP conf: 26*

What do the screens show for `O=C(O)c1ccccc1Sc1c([N+](=O)[O-])cc(C(F)(F)F)cc1[N+](=O)[O-]`?
GSTO1 counter: 36*; Apaf1 inhib: -3; UBC13 polyUb: -5; Rin1-Abl PPI inh: 3; PAD4 inh: 45*; UBC9 SUMO inh: 2; PAD4 FP conf: 26*
